# Source: ChEMBL document CHEMBL3085676, “Self-assembly to function: design, synthesis, and broad spectrum antimicrobial properties of short hybrid E-vinylogous lipopeptides” (J Med Chem, 2013)
# Activity calls are given as the source filed them. The rule behind the calls is not given here. Where a SMILES comes first, the peptide text is derived from it. The star is where a group is joined. Octanoyl = CCCCCCCC(=O)*
# Columns and labels:
# Klebsiella pneumoniae = test: Antibacterial activity against Klebsiella pneumoniae NCIM 2957 after 18 to 20 hrs by broth dilution assay; assay type: functional
# Procedure, shortened: (§1)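 Two-fold serial dilutions in Mueller-Hinton broth, run in triplicate. Overnight 37 °C cultures diluted to 10⁶ CFU/mL and added 1:1 to the peptide, then incubated at 37 °C for 18-20 h. Growth was read as absorbance at 492 nm against no-peptide controls. MIC taken as the lowest concentration giving complete inhibition or killing. Reproducible across three independent triplicates.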
# Nakaseomyces glabratus = test: Antifungal activity against Candida glabrata NCIM 3237 after 48 to 72 hrs; assay type: functional
# Procedure, shortened: (§2)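 Peptide in water was serially diluted two-fold in potato dextrose broth and mixed 1:1 with yeast suspension at 2×10³ CFU/ml. Incubated at 25 °C for 48-72 h, with growth read as absorbance at 620 nm against a peptide-free culture. MIC was the lowest concentration giving complete growth inhibition. Run in triplicate.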
# Pseudomonas aeruginosa = test: Antibacterial activity against Pseudomonas aeruginosa NCIM 5029 after 18 to 20 hrs by broth dilution assay; assay type: functional; procedure, shortened: as §1
# Staphylococcus aureus = test: Antibacterial activity against Staphylococcus aureus NCIM 5021 after 18 to 20 hrs by broth dilution assay; assay type: functional; procedure, shortened: as §1
# Candida albicans [1] = test: Antifungal activity against Candida albicans NCIM 3471 after 48 to 72 hrs; assay type: functional; procedure, shortened: as §2
# Cryptococcus neoformans = test: Antifungal activity against Cryptococcus neoformans NCIM 3542 after 48 to 72 hrs; assay type: functional; procedure, shortened: as §2
# Escherichia coli [2] = test: Antibacterial activity against Escherichia coli K-12 NCIM 2563 at 50 uM after 60 mins by FITC uptake assay; assay type: functional, organism-based
# Procedure, shortened: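 E. coli grown in MHB to OD 0.6, washed, and suspended at 2×10⁷ cfu/ml in 10 mM sodium phosphate pH 7.4. Cells incubated with 50 µM peptide at 37 °C for 60 min, then immobilized on poly-L-lysine slides for 50 min at 30 °C. FITC (10 µg/ml) added, slides washed, and cells examined by fluorescence microscopy. Solvent-treated control.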
# Escherichia coli [3] = test: Antibacterial activity against Escherichia coli NCIM 2065 after 18 to 20 hrs by broth dilution assay; assay type: functional; procedure, shortened: as §1
# Escherichia coli [4] = test: Antibacterial activity against Escherichia coli expressing pUC19 plasmid assessed as disruption of cytoplasmic membrane at 20 ug/mL after 1 hr by beta-galactosidase leakage assay; assay type: functional, organism-based
# Procedure, shortened: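 E. coli TOP10 transformed with pUC19 (lacZ) grown in LB with 100 µg/ml ampicillin at 37 °C to A660 0.6, then washed three times. Peptide stock (200 µg/ml) added 1:10 to cells and incubated at 37 °C for 1 h. After centrifugation, supernatant was mixed with 4-methylumbelliferyl substrate and fluorescence followed for 1 h. Initial velocities used; water blank; triplicates.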
# [5] = Hemolytic activity in human RBC after 1 hr; assay type: ADME, cell-based; conditions: erythrocyte
# Procedure, shortened: (§3)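 Fresh EDTA-collected human RBCs washed four times in Tris-buffered saline (10 mM Tris, 150 mM NaCl, pH 7.2) and used at 4% v/v, mixed 1:1 with two-fold serially diluted peptide (top 100 µg/ml before mixing). Incubated at 37 °C for 1 h and centrifuged; supernatant hemoglobin read at 540 nm. Buffer and 1% Triton-X served as negative and positive controls. Percent hemolysis = (A−A_N)/(A_P−A_N)×100. Run in duplicate.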
# Saccharomyces cerevisiae = test: Antifungal activity against Saccharomyces cerevisiae NCIM 3454 after 48 to 72 hrs; assay type: functional; procedure, shortened: as §2
# Candida albicans [6] = test: Antifungal activity against Candida albicans NCIM 3471 assessed as disruption of cell membrane by atomic force microscopic analysis; assay type: functional, organism-based
# Procedure, shortened: (§4)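 E. coli grown in MHB and C. albicans in potato dextrose broth were pelleted and resuspended in deionized water. Cells incubated with 50 µM peptide at 37 °C for 1 h, dried 30 min at 25 °C on poly-L-lysine glass, and imaged by AFM in intermittent contact mode. Peptide-free cells served as control.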
# Escherichia coli [7] = test: Antibacterial activity against Escherichia coli K-12 NCIM 2563 after 18 to 20 hrs by broth dilution assay; assay type: functional; procedure, shortened: as §1
# Salmonella typhimurium = test: Antibacterial activity against Salmonella typhimurium NCIM 2501 after 18 to 20 hrs by broth dilution assay; assay type: functional, Salmonella enterica subsp. enterica serovar Typhimurium; conditions: Salmonella enterica; procedure, shortened: as §1
# Escherichia coli [8] = test: Antibacterial activity against Escherichia coli K-12 NCIM 2563 assessed as disruption of cell membrane at 50 uM after 1 hr by atomic force microscopic analysis; assay type: functional, organism-based; procedure, shortened: as §4
# [9] = Hemolytic activity in human RBC at 100 ug/ml after 1 hr; assay type: ADME, cell-based; conditions: erythrocyte; procedure, shortened: as §3
SMILES,MIC (Klebsiella pneumoniae) [µg/mL],MIC (Nakaseomyces glabratus) [µg/mL],MIC (Pseudomonas aeruginosa) [µg/mL],MIC (Staphylococcus aureus) [µg/mL],MIC (Candida albicans [1]) [µg/mL],MIC (Cryptococcus neoformans) [µg/mL],Activity (Escherichia coli [2]),MIC (Escherichia coli [3]) [µg/mL],Activity (Escherichia coli [4]),HD10 [5] [µg/mL],MIC (Saccharomyces cerevisiae) [µg/mL],Activity (Candida albicans [6]),MIC (Escherichia coli [7]) [µg/mL],MIC (Salmonella typhimurium) [µg/mL],Activity (Escherichia coli [8]),Activity [9]
CCCCCCCCCCCC(=O)N[C@H](/C=C/C(=O)N[C@@H](CCCCN)C(=O)N[C@H](/C=C/C(=O)N[C@@H](CCCCN)C(N)=O)Cc1ccc(O)cc1)Cc1ccc(O)cc1,3.12,3.12,3.12,3.12,1.56,6.25,Active,6.25,Active,2.5,3.12,Active,6.25,3.12,Active,
CCCCCCCC(=O)N[C@@H](CC(C)C)C(=O)N[C@@H](CCCCN)C(=O)N[C@H](C(=O)N[C@@H](CCCCN)C(N)=O)C(C)C (Octanoyl-LKVK-NH2),> 100,> 100,> 100,> 100,> 100,> 100,,> 100,,,> 100,Active,> 100,> 100,Active,Non-toxic
CCCCCCCCCCCC(=O)N[C@@H](C)/C=C/C(=O)N[C@@H](CCCCN)C(=O)N[C@@H](C)/C=C/C(=O)N[C@@H](CCCCN)C(N)=O,3.12,6.25,6.25,6.25,3.12,6.25,,6.25,inactive,48,3.12,Active,6.25,6.25,Active,
CCCCCCCC(=O)N[C@H](/C=C/C(=O)N[C@@H](CCCCN)C(=O)N[C@H](/C=C/C(=O)N[C@@H](CCCCN)C(N)=O)Cc1ccc(O)cc1)Cc1ccc(O)cc1,50,25,50,50,12.5,25,,25,,54,12.5,Active,25,50,Active,
CC(=O)N[C@H](/C=C/C(=O)N[C@@H](CCCCN)C(=O)N[C@H](/C=C/C(=O)N[C@@H](CCCCN)C(N)=O)Cc1ccccc1)Cc1ccccc1,> 100,> 100,> 100,> 100,> 100,> 100,,> 100,,,> 100,Active,> 100,> 100,Active,Non-toxic
CCCCCCCCCCCC(=O)N[C@@H](C)/C=C/C(=O)N[C@@H](CCCNC(=N)N)C(=O)N[C@@H](C)/C=C/C(=O)N[C@@H](CCCNC(=N)N)C(N)=O,6.25,6.25,3.12,6.25,3.12,12.5,,12.5,,22,3.12,Active,12.5,3.12,Active,
CCCCCCCC(=O)N[C@@H](C)/C=C/C(=O)N[C@@H](CCCCN)C(=O)N[C@@H](C)/C=C/C(=O)N[C@@H](CCCCN)C(N)=O,> 100,50,> 100,> 100,> 100,> 100,,> 100,,58,> 100,Active,> 100,> 100,Active,
CCCCCCCC(=O)N[C@H](/C=C/C(=O)N[C@@H](CCCCN)C(=O)N[C@H](/C=C/C(=O)N[C@@H](CCCCN)C(N)=O)C(C)C)CC(C)C,25,50,50,50,25,6.25,,12.5,,,50,Active,,50,Active,
CCCCCCCCCCCC(=O)N[C@H](/C=C/C(=O)N[C@@H](CCCCN)C(=O)N[C@H](/C=C/C(=O)N[C@@H](CCCCN)C(N)=O)Cc1ccccc1)Cc1ccccc1,25,6.25,25,25,3.12,6.25,,25,,< 1.56,6.25,Active,25,25,Active,
CCCCCCCC(=O)N[C@H](/C=C/C(=O)N[C@@H](CCCCN)C(=O)N[C@H](/C=C/C(=O)N[C@@H](CCCCN)C(N)=O)Cc1ccccc1)Cc1ccccc1,3.12,3.12,3.12,3.12,3.12,3.12,Active,1.56,Active,16,3.12,Active,1.56,3.12,Active,
CCCCCCCC(=O)N[C@@H](C)/C=C/C(=O)N[C@@H](CCCNC(=N)N)C(=O)N[C@@H](C)/C=C/C(=O)N[C@@H](CCCNC(=N)N)C(N)=O,> 100,> 100,> 100,> 100,> 100,> 100,,> 100,,52,> 100,Active,> 100,> 100,Active,
